Data set [1] is filed under the species Rattus norvegicus. The data set can be described thus: Radioactivity distribution in muscle of normal fischer rat after injection of syn-[18F]-FMACBC after 5 min. Format: ADME, organism-based, Muscle tissue. The following applies: in vivo. The method, boiled down: (§1)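 Normal male Fischer 344 rats (200–250 g) were anesthetised with ketamine:xylazine i.m. and given about 85 μCi tracer in 0.3 mL sterile water via a tail vein catheter. Groups of four were killed at 5, 30, 60 and 120 min. Selected tissues were weighed and gamma counted with dose standards, decay-corrected, and expressed as mean %ID/g.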

The species entered for data set [2] is Rattus norvegicus. As to the kind of experiment: Radioactivity distribution in heart of tumor-bearing fischer rat after injection of syn-[18F]-FMACBC after 5 min. Format: ADME, organism-based. Conditions: in vivo. An outline of the steps:
(§2)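 Male Fischer 344 rats carrying intracranial rat 9L gliosarcoma, made by stereotaxic injection of 4 × 10^4 cells 17–19 days before. Awake restrained rats received ~35 μCi of 18F tracer in 0.3 mL sterile water IV by tail vein and were killed at 5, 60 or 120 min, n = 3–5. Tissues were weighed, gamma-counted, decay-corrected and expressed as % injected dose per gram.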

Data set [3] is filed under the species Rattus norvegicus. The data set can be described thus: Radioactivity distribution in heart of tumor-bearing fischer rat after injection of anti-[18F]FMACBC after 5 min. In kind it is ADME, organism-based. The following applies: in vivo. The method, boiled down:
as §2

For data set [4], the species on record is Rattus norvegicus. As to the kind of experiment: Radioactivity distribution in brain of normal fischer rat after injection of syn-[18F]-FMACBC after 5 min. In kind it is ADME, organism-based. The following applies: in vivo. An outline of the steps: (§3)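 Male Fischer 344 rats (200–250 g), normal, fed ad libitum, given ~85 μCi of 18F tracer in 0.3 mL sterile water IV through a tail vein catheter. Anesthesia was ketamine:xylazine IM. Groups of four were killed at 5, 30, 60 and 120 min. Tissues were weighed and gamma-counted against dose standards, decay-corrected, and expressed as mean % injected dose per gram.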

For data set [5], the species on record is Rattus norvegicus. The data set can be described thus: Radioactivity distribution in brain of tumor-bearing fischer rat after injection of anti-[18F]FMACBC after 5 min. In kind it is ADME, organism-based. The following applies: in vivo. The method, boiled down:
as §2

For data set [6], the species on record is Rattus norvegicus. The data set can be described thus: Radioactivity distribution in spleen of normal fischer rat after injection of anti-[18F]FMACBC after 120 min. In kind it is ADME, organism-based. The following applies: in vivo, 2 h. An outline of the steps: as §1
The species entered for data set [7] is Rattus norvegicus. As to the kind of experiment: Radioactivity distribution in kidney of tumor-bearing fischer rat after injection of anti-[18F]FMACBC after 120 min. In kind it is ADME, organism-based. Conditions: in vivo, 2 h. The method, boiled down: as §2
The species named for data set [8] is Rattus norvegicus. As to the kind of experiment: Radioactivity distribution in bone of normal fischer rat after injection of syn-[18F]-FMACBC after 120 min. The following applies: in vivo, 2 h. Format: ADME, organism-based, Bone element. An outline of the steps: as §3
The species entered for data set [9] is Rattus norvegicus. As to the kind of experiment: Radioactivity distribution in blood of normal fischer rat after injection of anti-[18F]FMACBC after 30 min. Conditions: in vivo, 0.5 h. In kind it is ADME, organism-based. An outline of the steps: as §3
The species entered for data set [10] is Rattus norvegicus. The data set can be described thus: Radioactivity distribution in spleen of normal fischer rat after injection of anti-[18F]FMACBC after 5 min. Format: ADME, organism-based. The following applies: in vivo. The method, boiled down: as §1
The species named for data set [11] is Rattus norvegicus. As to the kind of experiment: Radioactivity distribution in kidney of normal fischer rat after injection of syn-[18F]-FMACBC after 120 min. Format: ADME, organism-based. Conditions: in vivo, 2 h. The method, boiled down:
as §3

The species named for data set [12] is Rattus norvegicus. As to the kind of experiment: Radioactivity distribution in tumor of tumor-bearing fischer rat after injection of syn-[18F]-FMACBC after 5 min. In kind it is ADME, organism-based. Conditions: in vivo. An outline of the steps: (§4)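 Male Fischer 344 rats with intracranial 9L gliosarcoma (4 × 10^4 cells stereotaxically implanted; used 17–19 days after implantation). About 35 μCi tracer in 0.3 mL sterile water was given by tail vein to awake, restrained rats. Rats were killed at 5, 60 or 120 min. Tissues, tumor and contralateral brain were weighed and gamma counted, decay-corrected, and expressed as %ID/g; n = 3–5 per time point.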

The species named for data set [13] is Rattus norvegicus. As to the kind of experiment: Radioactivity distribution in lung of tumor-bearing fischer rat after injection of syn-[18F]-FMACBC after 120 min. Format: ADME, organism-based. Conditions: in vivo, 2 h. The method, boiled down:
as §4

Data set [14] is filed under the species Rattus norvegicus. As to the kind of experiment: Radioactivity distribution in bone of tumor-bearing fischer rat after injection of anti-[18F]FMACBC after 120 min. In kind it is ADME, organism-based, Bone element. The following applies: in vivo, 2 h. The method, boiled down: as §2
The species entered for data set [15] is Rattus norvegicus. The data set can be described thus: Radioactivity distribution in liver of normal fischer rat after injection of syn-[18F]-FMACBC after 120 min. In kind it is ADME, organism-based. The following applies: in vivo, 2 h. The method, boiled down:
as §3

The species named for data set [16] is Rattus norvegicus. As to the kind of experiment: Radioactivity distribution in brain of normal fischer rat after injection of syn-[18F]-FMACBC after 30 min. In kind it is ADME, organism-based. The following applies: in vivo, 0.5 h. The method, boiled down:
as §3

The species entered for data set [17] is Rattus norvegicus. The data set can be described thus: Radioactivity distribution in liver of tumor-bearing fischer rat after injection of syn-[18F]-FMACBC after 5 min. In kind it is ADME, organism-based. Conditions: in vivo. The method, boiled down:
as §4

For data set [18], the species on record is Rattus norvegicus. The data set can be described thus: Radioactivity distribution in testis of normal fischer rat after injection of syn-[18F]-FMACBC after 30 min. In kind it is ADME, organism-based. Conditions: in vivo, 0.5 h. An outline of the steps: as §1

Consider `N[C@]1(C(=O)O)C[C@@H](CF)C1`, for which the ID/g in the data set listed under Rattus norvegicus [1] was 0.46%; in the data set filed under Rattus norvegicus [2] it was 0.52%; in the data set listed under Rattus norvegicus [3], 0.58%; in the data set filed under Rattus norvegicus [4], 0.26%; in the data set listed under Rattus norvegicus [5], 0.17%; in the data set listed under Rattus norvegicus [6], 0.47%. Besides, the ID/g in the data set listed under Rattus norvegicus [7] is given as 0.79%; in the data set listed under Rattus norvegicus [8] it was 0.32%; in the data set filed under Rattus norvegicus [9] it was 0.39%; in the data set filed under Rattus norvegicus [10], 1.03%; in the data set filed under Rattus norvegicus [11], 0.46%; in the data set filed under Rattus norvegicus [12], 1.16%. Moreover, the ID/g was found to be 0.26% in the data set filed under Rattus norvegicus [13]; 0.19% in the data set listed under Rattus norvegicus [14]; 0.52% in the data set listed under Rattus norvegicus [15]; 0.24% in the data set listed under Rattus norvegicus [16]; 0.64% in the data set listed under Rattus norvegicus [17]; 0.29% in the data set listed under Rattus norvegicus [18].

The record behind these values is ChEMBL document CHEMBL1136049, “Synthesis of syn- and anti-1-amino-3-[18F]fluoromethyl-cyclobutane-1-carboxylic acid (FMACBC), potential PET ligands for tumor detection” (J Med Chem, 2002).
